Experiment [1] addresses T1, Casein kinase II (Homo sapiens) (UniProt P67870+P68400+P19784). Put plainly: Residual activity of human CK2 at 30 uM. Type of experiment: protein-complex assay.
Experiment [2] addresses T2, Casein kinase II (Homo sapiens, UniProt P19784+P67870+P68400). Put plainly: Inhibition of human CK2. Type of experiment: protein-complex assay.
Experiment [3] concerns the target T1, Casein kinase II (Homo sapiens). Put plainly: Residual activity of CK2 at 10 uM in presence of 100 uM ATP relative to control. It is filed as protein-complex assay.
In experiment [4] the target is Cyclin-dependent kinase 5 (Homo sapiens) (UniProt Q00535). As to the kind of experiment: Residual activity of CDK5 at 10 uM in presence of 100 uM ATP relative to control.
Cyclin-dependent kinase 5 (Homo sapiens), sequence (Q00535 whole entry, looked up): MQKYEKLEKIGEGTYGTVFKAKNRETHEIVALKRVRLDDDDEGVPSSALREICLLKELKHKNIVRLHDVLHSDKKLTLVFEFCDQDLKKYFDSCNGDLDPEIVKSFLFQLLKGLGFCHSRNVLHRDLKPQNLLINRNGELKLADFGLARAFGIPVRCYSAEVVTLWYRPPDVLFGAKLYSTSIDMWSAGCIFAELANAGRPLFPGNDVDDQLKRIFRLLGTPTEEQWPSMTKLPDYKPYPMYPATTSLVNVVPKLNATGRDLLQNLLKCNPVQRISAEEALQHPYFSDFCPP
The target of experiment [5] is Dual specificity tyrosine-phosphorylation-regulated kinase 1A (Homo sapiens) (UniProt Q13627). As to the kind of experiment: Residual activity of DYRK1a at 10 uM in presence of 100 uM ATP relative to control.
The target in experiment [6] is Rho-associated protein kinase 1 (Homo sapiens) (UniProt Q13464). Put plainly: Residual activity of ROCK1 at 10 uM in presence of 100 uM ATP relative to control.
Rho-associated protein kinase 1 (Homo sapiens), sequence (Q13464 2-1354 limits assumed): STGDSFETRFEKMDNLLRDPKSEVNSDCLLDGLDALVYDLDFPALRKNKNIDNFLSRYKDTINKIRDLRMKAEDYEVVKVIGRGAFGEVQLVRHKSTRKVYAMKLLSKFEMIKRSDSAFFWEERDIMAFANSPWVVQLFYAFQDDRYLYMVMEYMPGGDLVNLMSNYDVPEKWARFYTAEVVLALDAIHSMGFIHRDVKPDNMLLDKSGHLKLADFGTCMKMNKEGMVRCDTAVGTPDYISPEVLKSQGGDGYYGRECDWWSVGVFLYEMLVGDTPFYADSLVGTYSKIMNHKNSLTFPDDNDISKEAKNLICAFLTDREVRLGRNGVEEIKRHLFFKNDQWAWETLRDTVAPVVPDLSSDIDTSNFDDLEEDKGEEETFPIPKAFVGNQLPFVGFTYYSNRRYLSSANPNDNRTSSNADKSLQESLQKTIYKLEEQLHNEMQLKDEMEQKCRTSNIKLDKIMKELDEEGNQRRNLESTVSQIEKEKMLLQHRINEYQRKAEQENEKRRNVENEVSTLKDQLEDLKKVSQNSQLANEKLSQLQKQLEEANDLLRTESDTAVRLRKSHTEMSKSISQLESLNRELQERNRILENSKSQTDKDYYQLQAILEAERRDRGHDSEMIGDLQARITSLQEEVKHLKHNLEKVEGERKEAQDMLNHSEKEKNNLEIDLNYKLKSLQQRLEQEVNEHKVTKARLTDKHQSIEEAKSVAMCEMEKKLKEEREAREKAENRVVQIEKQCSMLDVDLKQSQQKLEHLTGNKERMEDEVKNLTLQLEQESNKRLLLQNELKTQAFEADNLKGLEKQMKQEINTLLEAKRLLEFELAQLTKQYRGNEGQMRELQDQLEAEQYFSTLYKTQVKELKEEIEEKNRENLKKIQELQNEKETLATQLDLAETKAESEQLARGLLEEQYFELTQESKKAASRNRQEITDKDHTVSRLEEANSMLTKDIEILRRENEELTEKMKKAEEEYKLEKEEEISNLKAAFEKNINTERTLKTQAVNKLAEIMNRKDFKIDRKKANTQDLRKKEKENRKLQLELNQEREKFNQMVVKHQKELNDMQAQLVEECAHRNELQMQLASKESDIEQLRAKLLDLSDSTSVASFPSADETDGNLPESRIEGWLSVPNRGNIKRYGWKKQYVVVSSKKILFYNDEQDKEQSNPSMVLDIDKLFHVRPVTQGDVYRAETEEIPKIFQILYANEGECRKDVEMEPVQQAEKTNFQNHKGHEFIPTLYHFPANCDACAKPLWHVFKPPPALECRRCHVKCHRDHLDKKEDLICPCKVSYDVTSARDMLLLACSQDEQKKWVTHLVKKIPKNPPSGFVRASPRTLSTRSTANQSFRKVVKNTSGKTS
The target of experiment [7] is Mitogen-activated protein kinase 10 (Homo sapiens) (UniProt P53779). As to the kind of experiment: Residual activity of JNK3 at 10 uM in presence of 100 uM ATP relative to control.
Mitogen-activated protein kinase 10 (Homo sapiens), sequence (P53779 whole entry): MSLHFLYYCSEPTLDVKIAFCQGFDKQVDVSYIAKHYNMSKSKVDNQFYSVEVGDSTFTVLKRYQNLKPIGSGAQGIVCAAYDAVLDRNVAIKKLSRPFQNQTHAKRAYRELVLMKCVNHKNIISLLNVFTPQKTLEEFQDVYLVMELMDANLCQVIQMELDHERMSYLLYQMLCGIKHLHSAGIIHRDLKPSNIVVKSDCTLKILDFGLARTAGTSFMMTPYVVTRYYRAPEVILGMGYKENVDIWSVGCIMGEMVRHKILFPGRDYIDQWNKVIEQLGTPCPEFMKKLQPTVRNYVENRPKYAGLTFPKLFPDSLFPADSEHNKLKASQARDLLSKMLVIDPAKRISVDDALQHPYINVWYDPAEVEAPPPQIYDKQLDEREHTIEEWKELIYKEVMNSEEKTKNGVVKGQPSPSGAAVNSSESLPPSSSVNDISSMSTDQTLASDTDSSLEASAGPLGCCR
For experiment [8], the target named is Glycogen synthase kinase-3 (Homo sapiens) (UniProt P49840+P49841). As to the kind of experiment: Residual activity of GSK3 at 10 uM in presence of 100 uM ATP relative to control. Type of experiment: protein assay.
Glycogen synthase kinase-3 (Homo sapiens), sequence (P49840 whole entry, looked up): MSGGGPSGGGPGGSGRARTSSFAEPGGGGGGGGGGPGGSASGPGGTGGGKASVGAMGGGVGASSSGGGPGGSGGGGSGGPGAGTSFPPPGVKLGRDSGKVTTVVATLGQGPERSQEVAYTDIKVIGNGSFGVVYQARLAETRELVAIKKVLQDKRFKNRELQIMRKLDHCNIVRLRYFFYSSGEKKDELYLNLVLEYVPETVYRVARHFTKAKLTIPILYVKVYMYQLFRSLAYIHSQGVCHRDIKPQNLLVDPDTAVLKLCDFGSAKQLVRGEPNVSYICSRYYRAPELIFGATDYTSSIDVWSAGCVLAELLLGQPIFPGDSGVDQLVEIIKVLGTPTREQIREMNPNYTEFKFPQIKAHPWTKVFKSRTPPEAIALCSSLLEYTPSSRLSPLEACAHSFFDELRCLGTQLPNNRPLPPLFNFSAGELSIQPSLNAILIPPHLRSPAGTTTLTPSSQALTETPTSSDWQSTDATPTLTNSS
Glycogen synthase kinase-3 (Homo sapiens), sequence (P49841 whole entry, looked up): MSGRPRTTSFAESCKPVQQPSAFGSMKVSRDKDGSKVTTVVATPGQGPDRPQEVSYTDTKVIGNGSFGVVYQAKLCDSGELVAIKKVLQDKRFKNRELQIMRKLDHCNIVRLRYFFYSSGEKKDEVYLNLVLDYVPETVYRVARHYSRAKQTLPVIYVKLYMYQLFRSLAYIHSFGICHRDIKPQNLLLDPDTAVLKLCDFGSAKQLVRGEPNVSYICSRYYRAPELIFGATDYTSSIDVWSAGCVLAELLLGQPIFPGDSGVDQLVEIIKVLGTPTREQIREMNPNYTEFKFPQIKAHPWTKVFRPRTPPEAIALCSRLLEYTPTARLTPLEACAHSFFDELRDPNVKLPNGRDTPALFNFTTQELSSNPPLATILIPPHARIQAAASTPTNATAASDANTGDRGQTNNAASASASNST
The target of experiment [9] is T2, Casein kinase II. Put plainly: Binding affinity to human CK2 in presence of ATP. Type of experiment: protein-complex assay. In a few lines:
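Ki obtained from Lineweaver-Burk plots of CK2 activity measured at varied ATP and inhibitor concentrations (inhibitor 0 to 0.5 µM). Activity was read by the radiometric phosphocellulose peptide assay.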

Experiment [10] has as its target Tyrosine-protein kinase Lck (Homo sapiens) (UniProt P06239). Put plainly: Residual activity of p56LCK at 10 uM in presence of 100 uM ATP relative to control.
The target of experiment [11] is Ribosomal protein S6 kinase alpha-5 (Homo sapiens) (UniProt O75582). Put plainly: Residual activity of MSK1 at 10 uM in presence of 100 uM ATP relative to control.

Some results are limits rather than exact numbers.

T2 sequence (P67870 whole entry): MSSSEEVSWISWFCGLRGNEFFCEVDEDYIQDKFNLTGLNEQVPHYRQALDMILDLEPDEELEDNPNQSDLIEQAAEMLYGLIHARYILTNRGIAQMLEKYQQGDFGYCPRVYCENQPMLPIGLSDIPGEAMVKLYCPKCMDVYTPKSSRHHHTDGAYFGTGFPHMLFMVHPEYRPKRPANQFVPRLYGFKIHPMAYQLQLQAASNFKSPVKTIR
T2 sequence (P68400 whole entry): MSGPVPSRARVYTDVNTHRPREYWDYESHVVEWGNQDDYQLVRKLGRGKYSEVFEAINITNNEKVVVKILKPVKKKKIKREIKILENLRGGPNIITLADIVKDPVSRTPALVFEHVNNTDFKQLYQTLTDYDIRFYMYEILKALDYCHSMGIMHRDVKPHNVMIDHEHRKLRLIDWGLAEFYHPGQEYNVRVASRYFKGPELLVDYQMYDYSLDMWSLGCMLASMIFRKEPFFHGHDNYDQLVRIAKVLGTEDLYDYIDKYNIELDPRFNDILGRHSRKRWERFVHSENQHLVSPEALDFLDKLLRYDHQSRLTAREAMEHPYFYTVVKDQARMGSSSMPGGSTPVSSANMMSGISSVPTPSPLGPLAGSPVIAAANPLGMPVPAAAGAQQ
T2 sequence (P19784 whole entry): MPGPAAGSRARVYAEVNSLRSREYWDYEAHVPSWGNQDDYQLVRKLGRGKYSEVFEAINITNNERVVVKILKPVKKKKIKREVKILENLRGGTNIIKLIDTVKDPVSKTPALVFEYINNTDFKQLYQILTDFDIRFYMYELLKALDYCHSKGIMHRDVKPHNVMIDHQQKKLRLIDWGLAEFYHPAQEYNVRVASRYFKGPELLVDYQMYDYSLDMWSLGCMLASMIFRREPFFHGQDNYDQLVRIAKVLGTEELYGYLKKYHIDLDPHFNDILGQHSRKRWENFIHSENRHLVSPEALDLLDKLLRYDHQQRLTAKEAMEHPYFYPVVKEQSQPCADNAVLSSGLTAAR
Tyrosine-protein kinase Lck (Homo sapiens), sequence (P06239 2-509 limits assumed): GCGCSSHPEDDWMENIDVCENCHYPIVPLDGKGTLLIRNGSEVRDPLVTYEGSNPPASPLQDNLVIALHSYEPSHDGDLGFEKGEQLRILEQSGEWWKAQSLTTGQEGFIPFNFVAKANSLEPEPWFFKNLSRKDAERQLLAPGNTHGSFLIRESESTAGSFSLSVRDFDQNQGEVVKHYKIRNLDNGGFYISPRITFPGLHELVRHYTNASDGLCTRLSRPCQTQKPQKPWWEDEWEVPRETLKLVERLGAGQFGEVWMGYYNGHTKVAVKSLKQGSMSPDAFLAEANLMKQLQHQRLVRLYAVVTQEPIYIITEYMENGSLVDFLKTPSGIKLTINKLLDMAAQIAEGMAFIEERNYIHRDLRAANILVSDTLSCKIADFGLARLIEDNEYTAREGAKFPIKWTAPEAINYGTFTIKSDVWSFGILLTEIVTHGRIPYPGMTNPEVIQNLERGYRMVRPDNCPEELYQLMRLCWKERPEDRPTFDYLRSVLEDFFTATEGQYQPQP

Turning to `CCCCc1ccc2ncc(C(=O)O)c(O)c2c1`, the Activity in [1] was 87%.

With `Cc1cc(C)c2ncc(C(=O)O)c(O)c2c1`, the Activity in experiment [1] turned out to be 63%.

The compound `O=C(O)c1ccc2ncc(C(=O)O)c(O)c2c1` had an Activity in [1] of 91%.

`COc1cc(OC)c2ncc(C(=O)O)c(O)c2c1` yielded an Activity in experiment [1] of 99%.

In the case of `O=C(O)c1cnc2c(C(=O)O)cccc2c1O`, the Activity in [1] came to 73%.

Compound `COc1cccc2c(O)c(C(=O)O)cnc12` registered an Activity in experiment [1] of 92%.

Consider `O=C(O)c1cnc2cc(C(F)(F)F)ccc2c1O`, for which, in experiment [1], the Activity is 78%.

On Casein kinase II [2], `O=C(O)c1cnc2c(ccc3ccccc32)c1O` had an IC50 of 1000 nM. Besides, the Activity in [3] was 25%; in experiment [4], over 50%; in experiment [5] it was 85%; in experiment [6], 78%; in [1] it was 4.5%; in [7], 81%. The figures for the Activity in experiment [8], in experiment [10] and in [11] were over 50%, 80% and 89%, respectively. Also, at Casein kinase II [9], the Ki came to 280 nM.

In [1], `CC1COc2c(N3CCN(C)CC3)c(F)cc3c(=O)c(C(=O)O)cn1c23` (stereo not given) came in with an Activity of 100%.

Compound `O=C(O)c1cnc2ccc(F)cc2c1O` returned an Activity in [1] of 72%.

The compound `O=C(O)c1cnc2c(F)cccc2c1O` gave an Activity in experiment [1] of 70%.

`Cc1cc(C)c2c(c1)c(=O)c(C(=O)O)cn2C`: the Activity in experiment [1] is 102%.

In the case of `O=C(O)c1cnc2cc(Cl)cc(Cl)c2c1O`, in experiment [1], the Activity came out at 70%.

In turn, `Cn1cc(C(=O)O)c(=O)c2ccccc21` yielded an Activity in [1] of 106%.

As to `O=C(O)c1cnc2c(Cl)cc(Cl)cc2c1O`, the Activity in experiment [1] was determined as 64%.

Take `O=C(O)c1ccc2c(O)c(C(=O)O)cnc2c1`: in [1], the Activity turned out to be 74%.

`O=C(O)c1cnc2c(Cl)cc(Cl)c(Cl)c2c1O`: at Casein kinase II [2], the half-maximal inhibitory concentration (IC50) came to 300 nM. Moreover, the Activity is 11% in experiment [3]; over 50% in [4]; 35% in experiment [5]; 85% in [6]; 2.6% in [1]; 74% in [7]. The Activity is over 50% in [8], 87% in experiment [10] and 71% in experiment [11]. For the same compound, on Casein kinase II [9], the inhibition constant Ki is 60 nM.

`CC(=O)c1ccc2ncc(C(=O)O)c(O)c2c1`: the Activity in experiment [1] was found to be 100%.

`Cc1cccc2c(O)c(C(=O)O)cnc12` displayed an Activity in experiment [1] of 74%.

Consider `Cc1ccc2ncc(C(=O)O)c(O)c2c1`, for which the Activity in [1] was found to be 100%.

In turn, `O=C(O)c1cnc2c(Br)cccc2c1O` had an Activity in [1] of 42%.

In experiment [1], `O=C(O)c1cnc2ccc(Oc3ccccc3)cc2c1O` gave an Activity of 89%.

Consider `Cc1ccc(C)c2c(O)c(C(=O)O)cnc12`, for which the Activity in experiment [1] came out at 32%.

In turn, `O=C(O)c1cnc2c(Cl)cccc2c1O` returned an Activity in experiment [1] of 37%.

With `CC(C)Oc1cccc2c(O)c(C(=O)O)cnc12`, the Activity in experiment [1] amounted to 93%.

Consider `O=C(O)c1cnc2ccccc2c1O`, for which the Activity in experiment [1] came to 103%.

Turning to `CCc1cccc2c(O)c(C(=O)O)cnc12`, the Activity in experiment [1] turned out to be 86%.

Regarding `CCOc1cccc2c(O)c(C(=O)O)cnc12`, the Activity in experiment [1] was determined as 103%.

In turn, `O=C(O)c1c[nH]c2c(Cl)c(Cl)ccc2c1=O` returned a half-maximal inhibitory concentration (IC50) against Casein kinase II [2] of 800 nM.

`O=C(O)c1cnc2c(Cl)c(Cl)ccc2c1O` displayed an Activity in [1] of 12.5%.

For `O=C(O)c1cnc2ccc(I)cc2c1O`, the Activity in experiment [1] is 85%.

On Casein kinase II [2], `Cc1ccc2c(O)c(C(=O)O)cnc2c1C` had an IC50 of at least 33000 nM. In experiment [1], this compound displayed an Activity of 56%.

In turn, `COc1ccc2ncc(C(=O)O)c(O)c2c1` displayed an Activity in experiment [1] of 101%.

Compound `CC(C)c1cccc2c(O)c(C(=O)O)cnc12` gave an Activity in experiment [1] of 95%.

In the case of `O=C(O)c1cnc2ccc(Br)cc2c1O`, in experiment [1], the Activity was found to be 76%.

Consider `O=C(O)c1cnc2ccc(Cl)cc2c1O`, for which the Activity in experiment [1] was found to be 75%.

In experiment [1], `O=C(O)c1cnc2cc3c(cc2c1O)OCCO3` displayed an Activity of 81%.

The compound `Cc1c(Cl)ccc2c(O)c(C(=O)O)cnc12` registered an IC50 on Casein kinase II [2] of 2000 nM. This compound showed an Activity in experiment [1] of 15%.

In experiment [1], `CCCOc1ccc2ncc(C(=O)O)c(O)c2c1` displayed an Activity of 80%.

`CCOc1ccc2ncc(C(=O)O)c(O)c2c1` had an Activity in experiment [1] of 107%.

For the compound `Cc1ccc2c(c1)c(=O)c(C(=O)O)cn2C`, in experiment [1], the Activity worked out at 100%.

In experiment [1], `CC1COc2c(F)c(F)cc3c(=O)c(C(=O)O)cn1c23` (stereo not given) returned an Activity of 88%.

`CN(C)c1ccc2ncc(C(=O)O)c(O)c2c1` showed an Activity in experiment [1] of 75%.

What is called IC50 is the concentration at which inhibition is half-maximal. Read a low IC50 as greater potency. One may read the Ki as a measure of affinity in units of concentration, obtained from inhibition or displacement.

The record behind these values is ChEMBL document CHEMBL1137306, “Evaluation of 3-carboxy-4(1H)-quinolones as inhibitors of human protein kinase CK2” (J Med Chem, 2006).
